Experimental data as given in ChEMBL document CHEMBL5230083, “Novel 2, 5-diketopiperazine derivatives as potent selective histone deacetylase 6 inhibitors: Rational design, synthesis and antiproliferative activity” (Eur J Med Chem, 2020).
Structures can show the parent of a compound that is named as a salt. Active and inactive are the calls of the source. The calls are words filed in the database; no cut-off is given here. Square brackets hold non-standard residues; d marks the D form. Peptide text beside a SMILES is read from it. * marks the point of attachment. Asu = N[C@@H](CCCCCC(=O)O)C(=O)O; X1 = CC(=O)[C@H](Cc1cnc[nH]1)N*; NHOH = ON*

Legend:
[1] = molecular target: Histone deacetylase 1 (Homo sapiens, UniProt Q13547); assay: Inhibition of HDAC1 (unknown origin) using Fluor de lys as substrate by fluorescence based analysis
[2] = molecular target: T1, Protein deacetylase HDAC6 (Homo sapiens, UniProt Q9UBN7); assay: Inhibition of HDAC6 (unknown origin) using Fluor de lys as substrate by fluorescence based analysis
T1 sequence (Q9UBN7 whole entry): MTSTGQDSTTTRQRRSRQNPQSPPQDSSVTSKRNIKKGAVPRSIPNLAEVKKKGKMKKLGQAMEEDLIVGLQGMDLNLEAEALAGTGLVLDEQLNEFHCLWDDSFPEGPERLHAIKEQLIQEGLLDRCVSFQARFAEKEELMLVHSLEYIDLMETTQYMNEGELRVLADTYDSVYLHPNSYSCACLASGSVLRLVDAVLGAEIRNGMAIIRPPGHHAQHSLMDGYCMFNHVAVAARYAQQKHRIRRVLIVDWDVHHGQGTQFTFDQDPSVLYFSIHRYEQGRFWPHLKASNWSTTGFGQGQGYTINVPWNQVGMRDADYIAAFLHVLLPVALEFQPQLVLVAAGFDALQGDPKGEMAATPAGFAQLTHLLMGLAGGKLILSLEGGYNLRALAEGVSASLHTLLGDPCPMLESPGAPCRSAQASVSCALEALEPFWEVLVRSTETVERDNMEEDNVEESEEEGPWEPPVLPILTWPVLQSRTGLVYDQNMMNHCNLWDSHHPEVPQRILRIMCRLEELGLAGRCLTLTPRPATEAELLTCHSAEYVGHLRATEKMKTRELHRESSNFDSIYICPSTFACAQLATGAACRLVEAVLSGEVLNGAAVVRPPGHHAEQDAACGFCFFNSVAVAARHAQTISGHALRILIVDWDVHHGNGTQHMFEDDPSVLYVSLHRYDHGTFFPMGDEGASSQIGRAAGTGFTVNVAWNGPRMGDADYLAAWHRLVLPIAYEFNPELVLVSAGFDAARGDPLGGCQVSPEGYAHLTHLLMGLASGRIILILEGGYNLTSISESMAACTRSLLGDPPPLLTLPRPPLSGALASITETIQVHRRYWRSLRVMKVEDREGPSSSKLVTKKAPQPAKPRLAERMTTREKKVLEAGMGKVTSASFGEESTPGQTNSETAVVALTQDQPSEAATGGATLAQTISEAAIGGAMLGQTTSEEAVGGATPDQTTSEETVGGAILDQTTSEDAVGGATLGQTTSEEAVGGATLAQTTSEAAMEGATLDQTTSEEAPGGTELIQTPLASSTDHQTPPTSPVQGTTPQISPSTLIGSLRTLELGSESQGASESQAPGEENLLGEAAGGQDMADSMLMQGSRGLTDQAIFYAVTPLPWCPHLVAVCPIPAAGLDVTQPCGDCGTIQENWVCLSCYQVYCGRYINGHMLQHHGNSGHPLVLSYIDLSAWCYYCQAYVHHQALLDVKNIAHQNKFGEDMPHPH

[3] = molecular target: Histone deacetylase 8 (Homo sapiens) (UniProt Q9BY41); assay: (§1) Inhibition of HDAC8 (unknown origin) using Fluor de lys as substrate by fluorescence based analysis
[4] = molecular target: T2, Histone deacetylase 8 (Homo sapiens, UniProt Q9BY41); assay: as §1
T2 sequence (Q9BY41 whole entry): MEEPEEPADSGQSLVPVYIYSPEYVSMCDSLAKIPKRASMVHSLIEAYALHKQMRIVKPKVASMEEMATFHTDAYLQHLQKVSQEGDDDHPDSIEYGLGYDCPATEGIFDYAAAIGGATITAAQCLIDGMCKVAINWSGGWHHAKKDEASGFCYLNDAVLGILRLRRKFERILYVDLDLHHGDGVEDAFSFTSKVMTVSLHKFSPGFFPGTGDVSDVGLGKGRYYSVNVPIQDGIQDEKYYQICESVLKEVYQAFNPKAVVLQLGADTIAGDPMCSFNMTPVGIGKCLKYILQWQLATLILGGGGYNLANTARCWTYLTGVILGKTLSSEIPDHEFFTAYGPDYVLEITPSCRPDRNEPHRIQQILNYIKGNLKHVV

[5] = organism: Homo sapiens; assay: Selectivity index, ratio of IC50 for inhibition of HDAC1 (unknown origin) to IC50 for inhibition of HDAC6 (unknown origin)
How it was run: (§2)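 Ratio of IC50 values, each from a Fluor de Lys fluorogenic HDAC assay run in duplicate.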

[6] = organism: Homo sapiens; assay: Selectivity index, ratio of IC50 for inhibition of HDAC8 (unknown origin) to IC50 for inhibition of HDAC6 (unknown origin); how it was run: as §2
[7] = system: RPMI-8226; assay: cells; format: functional, cell-based; conditions: Homo sapiens, RPMI-8226, 72 h
[8] = system: U-266; assay: cells; format: functional, cell-based; conditions: Homo sapiens, U-266, 72 h
[9] = Cytotoxicity against human HS5 cells assessed as inhibition of cell growth incubated for 72 hrs by alamar blue assay; format: toxicity, cell-based
How it was run: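 Cells were grown in IMDM with 20% FBS and penicillin/streptomycin at 37 °C in 5% CO2. Drug-treated cells were incubated 72 h. Alamar blue (1 mM solution) was then added for 5–6 h, and fluorescence read at 530/590 nm.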

[10] = Inhibition of full length HDAC1/MTA1 (162 to 354 residues) (unknown origin) transfected in HEK293F cells using BOC-Lys-AMC as substrate incubated for 30 mins by fluorescence based analysis; parameters: species or system Homo sapiens
[11] = Microsomal stability in human liver microsomes assessed as half life at 0.5 uM prewarmed for 5 mins followed by NADPH addition and measured for 90 mins by LC-MS/MS analysis; format: ADME, Microsome; conditions: time 95 min
How it was run: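 Incubation held 0.8 mg/mL human liver microsomes, MgCl2, potassium phosphate buffer pH 7.4 and 0.5 μM compound. After 5 min prewarming at 37 °C, NADPH started the reaction.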

[12] = system: A549; assay: Antiproliferative activity against human A549 cells assessed as inhibition of cell growth incubated for 72 hrs by alamar blue assay; format: functional, cell-based; conditions: A549, 72 h
How it was run: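 Cells grown in IMDM with 20% FBS and penicillin/streptomycin at 37 °C, 5% CO2. Compound added to plated cells for 72 h. Alamar blue (1 mM solution) then added for 5–6 h, and fluorescence read at 530/590 nm. IC50 derived for single-agent treatment.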

[13] = system: A549; assay: Antiproliferative activity against human A549 cells assessed as inhibition of cell growth incubated for 72 hrs in presence of (R)-4-((3,4-dibenzyl-2,5-dioxopiperazin-1-yl)methyl)-N-hydroxybenzamide by alamar blue assay; format: functional, cell-based; conditions: A549, 72 h
How it was run: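 Alamar blue assay in IMDM/20% FBS at 37 °C, 5% CO2. Cells were exposed to the two agents together for 72 h, with 5–6 h Alamar blue and fluorescence at 530/590 nm. IC50 in combination was determined. CI50 = IC50Ac/IC50As + IC50Bc/IC50Bs, comparing combination with single-agent IC50s.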

Chain of Histone deacetylase 1 (Q13547 whole entry): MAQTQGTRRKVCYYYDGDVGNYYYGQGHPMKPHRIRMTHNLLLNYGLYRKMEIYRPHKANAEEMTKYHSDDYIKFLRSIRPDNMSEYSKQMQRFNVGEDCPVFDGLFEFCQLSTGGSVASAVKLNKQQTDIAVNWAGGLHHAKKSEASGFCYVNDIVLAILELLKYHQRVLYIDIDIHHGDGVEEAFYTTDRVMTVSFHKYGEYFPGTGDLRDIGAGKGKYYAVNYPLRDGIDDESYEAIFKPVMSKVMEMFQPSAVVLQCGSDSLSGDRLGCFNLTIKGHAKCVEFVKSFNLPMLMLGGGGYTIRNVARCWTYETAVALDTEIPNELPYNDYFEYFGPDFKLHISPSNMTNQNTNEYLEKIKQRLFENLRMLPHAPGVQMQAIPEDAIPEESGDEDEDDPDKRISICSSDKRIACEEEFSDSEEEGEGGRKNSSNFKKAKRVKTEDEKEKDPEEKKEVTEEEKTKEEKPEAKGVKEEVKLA

Row | Compound | IC50 [2] [µM] | IC50 [1] [µM] | IC50 [4] [µM] | Ratio IC50 [5] | Ratio IC50 [6] | IC50 [7] [µM] | IC50 [8] [µM] | further results
1 | O=C1CN(Cc2cccc(C(=O)NO)c2)C(=O)[C@H](Cc2ccccc2)N1 | 4.19 | – | – | – | – | – | – | inhibition [1]: inactive; inhibition [3]: inactive
2 | O=C(NO)c1ccc(CN2CC(=O)N(Cc3cccc(Cl)c3)[C@H](Cc3ccccc3)C2=O)cc1 | 0.0105 | 8.55 | 0.15 | 838 | 14 | 13.4 | 23.1 | IC50 at 72 hrs [9]: > 100 µM
3 | O=C(NO)c1ccc(CC(=O)N(CCO)c2ccccc2)cc1 | – | 1.78 | 1.99 | – | – | – | – | –
4 | CN1C(=O)CN(Cc2ccc(C(=O)NO)cc2)C(=O)C1Cc1ccccc1 (racemic) | 0.0167 | – | – | – | – | – | – | –
5 | CC(=O)[C@H](Cc1cnc[nH]1)NC(=O)[C@H](CCCN=C(N)N)NC(=O)[C@H](CCCCCC(=O)NO)NC(=O)CNC(=O)CN (H-GG[Asu](NHOH)R-X1) | – | – | – | – | – | – | – | IC50 [10]: 0.336 µM
6 | O=C(NO)c1ccc(CN2CC(=O)N(Cc3ccccc3Cl)[C@H](Cc3ccccc3)C2=O)cc1 | 0.0101 | 8.31 | 0.162 | 823 | 16 | 12.1 | 23.4 | IC50 at 72 hrs [9]: > 100 µM; half-life at 0.5 µM [11]: 10.1 h
7 | O=C1CN(Cc2ccc(C(=O)NO)cc2)C(=O)[C@H](Cc2ccccc2)N1 | 0.0175 | 7.2 | 0.0156 | 411 | 0.9 | – | – | –
8 | O=C(NO)c1ccc(CN2CC(=O)N(Cc3ccc(Cl)cc3)[C@H](Cc3ccccc3)C2=O)cc1 | 0.0117 | 9.2 | 0.13 | 786 | 11 | – | – | –
9 | O=C1CN(Cc2ccc(C(=O)NO)cc2)C(=O)[C@@H](Cc2ccccc2)N1 | 0.00862 | 8.27 | 0.0309 | 959 | 4 | 54.4 | 86.3 | IC50 at 72 hrs [9]: > 100 µM
10 | COc1cccc(CN2C(=O)CN(Cc3ccc(C(=O)NO)cc3)C(=O)[C@H]2Cc2ccccc2)c1 | 0.0137 | 8.1 | 0.171 | 591 | 12 | – | – | –
11 | O=C(CCCCCCNC(=O)c1cnc(N(c2ccccc2)c2ccccc2)nc1)NO [RICOLINOSTAT] | – | – | – | – | – | 9.26 | > 100 | half-life at 0.5 µM [11]: 7.5 h
12 | COc1cccc2c1C(=O)c1c(O)c3c(c(O)c1C2=O)C[C@@](O)(C(=O)CO)C[C@@H]3O[C@H]1C[C@H](N)[C@H](O)[C@H](C)O1 [DOXORUBICIN HYDROCHLORIDE] | – | – | – | – | – | – | – | IC50 [12]: 0.255 µM; IC50 [13]: 0.152 µM
13 | O=C1CN(Cc2ccc(C(=O)NO)cc2)C(=O)[C@H](Cc2c[nH]c3ccccc23)N1 | 0.00664 | 6.39 | 0.112 | – | – | – | – | –
